Assay results taken from ChEMBL document CHEMBL4033652, “Design, synthesis, and pharmacological evaluation of 4-azolyl-benzamide derivatives as novel GPR52 agonists” (Bioorg Med Chem, 2017).
One block for each compound: values may come before it. Calls of active or inactive are those of the source. The calls are words filed in the database; no cut-off is given here.

How the values were obtained:
[1] = target: T1, G-protein coupled receptor 52 (Homo sapiens, UniProt Q9Y2T5); experiment: Agonist activity at human GPR52 expressed in CHO cells assessed as increase in cAMP level after 30 mins by AlphaScreen assay relative to (N-(2-hydroxyethyl)-3-(2-(3-(trifluoromethyl)benzyl)-1-benzofuran-4-yl)benzamide); assay type: functional, cell-based
T1 sequence (Q9Y2T5 whole entry): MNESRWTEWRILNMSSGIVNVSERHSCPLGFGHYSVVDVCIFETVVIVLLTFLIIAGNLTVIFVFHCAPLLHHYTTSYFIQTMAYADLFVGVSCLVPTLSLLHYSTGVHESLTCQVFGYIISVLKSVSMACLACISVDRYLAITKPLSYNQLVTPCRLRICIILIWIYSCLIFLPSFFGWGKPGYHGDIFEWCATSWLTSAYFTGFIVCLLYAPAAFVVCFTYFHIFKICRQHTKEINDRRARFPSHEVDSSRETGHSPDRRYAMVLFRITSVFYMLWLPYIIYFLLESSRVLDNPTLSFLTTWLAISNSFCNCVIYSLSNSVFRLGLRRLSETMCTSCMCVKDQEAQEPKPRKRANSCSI
How it was run: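 CHO cells stably expressing human GPR52, 10,000 cells per well, exposed to compound 30 min at 37°C in HBSS with 5 mM HEPES pH 7.6, 0.5% BSA, 100 µM IBMX and 100 µM Ro20-1724. cAMP measured by AlphaScreen with acceptor and biotinylated donor beads after overnight room-temperature incubation. Emax set relative to the reference benzofuran benzamide (100%). EC50 taken from mean curves, n = 2–4, with 95% CI.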

[2] = target: T1, G-protein coupled receptor 52; experiment: Agonist activity at human GPR52 expressed in CHO cells assessed as increase in cAMP level after 30 mins by AlphaScreen assay; assay type: functional, cell-based
How it was run: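 CHO cells stably expressing human GPR52 (10,000/well) exposed to compound at various concentrations, 30 min, 37°C, in HBSS with 5 mM HEPES pH 7.6, 0.5% BSA, 100 µM IBMX and 100 µM Ro20-1724. AlphaScreen acceptor/donor beads added overnight at room temperature. Response expressed relative to a reference benzofuran agonist (100%). EC50 from mean curves, n = 2–4, 95% CI.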

Mus musculus [3] = experiment: Anti-psychotic activity in ICR mouse assessed as inhibition of methamphetamine-induced hyperlocomotion at 10 mg/kg, po pretreated for 60 mins followed by methamphetamine administration measured after 150 mins; assay type: functional, organism-based
How it was run: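 Male ICR mice aged 7–8 weeks, housed singly in activity-monitor cages and habituated 60 min. Compound given p.o. (1–30 mg/kg range tested). Methamphetamine 2 mg/kg s.c. given 60 min later. Activity counts recorded for 150 min after compound dosing. Mean ± SEM, t-test and Williams test.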

Brain [4] = experiment: AUC (0 to 24 hrs) in ICR mouse brain at 30 mg/kg, po by LC/MS/MS analysis; assay type: ADME, organism-based; set-up: time < 24 hr, dose 30 mg/kg, route oral; details: in vivo
How it was run: (§1)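 Male ICR mice dosed orally at 10 or 30 mg/kg as a suspension in 0.5% methylcellulose. Blood and brain taken at 0.25, 0.5, 1, 2, 4, 8 and 24 h, n = 3 per time point. Plasma separated; brain homogenized in saline. Samples mixed with acetonitrile, centrifuged, supernatant quantified by LC/MS/MS.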

[5] = Ratio of AUC (0 to 24 hrs) in ICR mouse brain to plasma at 10 mg/kg, po; assay type: ADME, organism-based; details: brain and plasma, read-out: Ratio AUC
[6] = Metabolic stability in human liver microsomes at 1 uM after 15 to 30 mins in presence of NADPH by LC/MS/MS analysis; assay type: ADME, microsome; details: read-out: Stability
How it was run: (§2)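 Human, rat or mouse liver microsomes (0.2 mg/mL protein) incubated with test compound at 1 µmol/L in 50 mmol/L phosphate buffer pH 7.4. Reaction started with an NADPH-generating system, run 15 and 30 min at 37°C, stopped with acetonitrile. Duplicates. Parent compound loss measured by LC/MS/MS.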

[7] = MRT in ICR mouse plasma at 30 mg/kg, po by LC/MS/MS analysis; assay type: ADME, organism-based; how it was run: as §1
[8] = Tmax in ICR mouse plasma at 30 mg/kg, po by LC/MS/MS analysis; assay type: ADME, organism-based; how it was run: as §1
[9] = Oral bioavailability in Sprague-Dawley rat at 1 mg/kg administered as cassette dose by LC-MS/MS analysis; assay type: ADME, organism-based; details: in vivo
How it was run: (§3)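 Cassette dosing in non-fasted male SD rats (n = 3): i.v. 0.1 mg/kg or p.o. 1 mg/kg. Plasma prepared from blood, deproteinized, centrifuged, supernatant measured by LC/MS/MS. AUC taken over 0–8 h.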

[10] = target: Glutamate [NMDA] receptor (Homo sapiens) (UniProt Q05586+Q12879+Q13224+O15399+O60391+Q14957+Q8TCU5); experiment: Inhibition of NMDA receptor (unknown origin) at 10 uM
[11] = AUC (0 to 24 hrs) in ICR mouse plasma at 30 mg/kg, po by LC/MS/MS analysis; assay type: ADME, organism-based; set-up: time < 24 hr, dose 30 mg/kg, route oral; how it was run: as §1
[12] = Tmax in ICR mouse brain at 30 mg/kg, po by LC/MS/MS analysis; assay type: ADME, organism-based; how it was run: as §1
[13] = Tmax in ICR mouse brain at 10 mg/kg, po by LC/MS/MS analysis; assay type: ADME, organism-based; how it was run: as §1
[14] = Tmax in ICR mouse plasma at 10 mg/kg, po by LC/MS/MS analysis; assay type: ADME, organism-based; how it was run: as §1
[15] = Protein binding in ICR mouse plasma at 1 uM after 24 hrs by LC/MS/MS based equilibrium dailysis method; assay type: ADME, cell-free; details: read-out: PPB (converted)
How it was run: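 Plasma from male ICR mice spiked with compound at a final 1 µmol/L. Equilibrium dialysis (MWCO 6–8 kDa) against PBS for 24 h at room temperature. Both sides quantified by LC-MS/MS; bound fraction calculated from the plasma and PBS concentrations.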

[16] = target: D(1A) dopamine receptor (Homo sapiens) (UniProt P21728); experiment: Inhibition of dopamine D1 receptor (unknown origin) at 10 uM
Sequence of D(1A) dopamine receptor (Homo sapiens) (P21728 whole entry): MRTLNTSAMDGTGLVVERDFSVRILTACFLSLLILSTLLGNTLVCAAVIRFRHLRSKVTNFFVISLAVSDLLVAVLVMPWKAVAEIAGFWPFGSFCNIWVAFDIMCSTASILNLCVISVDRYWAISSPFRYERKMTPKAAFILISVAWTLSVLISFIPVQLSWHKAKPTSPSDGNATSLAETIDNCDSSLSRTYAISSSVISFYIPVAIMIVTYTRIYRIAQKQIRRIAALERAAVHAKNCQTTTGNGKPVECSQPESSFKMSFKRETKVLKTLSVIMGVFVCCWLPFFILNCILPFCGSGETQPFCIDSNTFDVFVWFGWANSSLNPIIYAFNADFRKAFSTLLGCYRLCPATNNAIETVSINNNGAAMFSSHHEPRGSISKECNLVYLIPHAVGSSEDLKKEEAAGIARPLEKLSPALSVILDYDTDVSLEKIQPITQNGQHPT

[17] = Cmax in ICR mouse plasma at 30 mg/kg, po by LC/MS/MS analysis; assay type: ADME, organism-based; set-up: dose 30 mg/kg, route oral; how it was run: as §1
dopamine D2L receptor = dopamine D2L receptor (Homo sapiens, UniProt P14416); experiment: Inhibition of dopamine D2L receptor (unknown origin) at 10 uM
Sequence of dopamine D2L receptor (P14416 whole entry): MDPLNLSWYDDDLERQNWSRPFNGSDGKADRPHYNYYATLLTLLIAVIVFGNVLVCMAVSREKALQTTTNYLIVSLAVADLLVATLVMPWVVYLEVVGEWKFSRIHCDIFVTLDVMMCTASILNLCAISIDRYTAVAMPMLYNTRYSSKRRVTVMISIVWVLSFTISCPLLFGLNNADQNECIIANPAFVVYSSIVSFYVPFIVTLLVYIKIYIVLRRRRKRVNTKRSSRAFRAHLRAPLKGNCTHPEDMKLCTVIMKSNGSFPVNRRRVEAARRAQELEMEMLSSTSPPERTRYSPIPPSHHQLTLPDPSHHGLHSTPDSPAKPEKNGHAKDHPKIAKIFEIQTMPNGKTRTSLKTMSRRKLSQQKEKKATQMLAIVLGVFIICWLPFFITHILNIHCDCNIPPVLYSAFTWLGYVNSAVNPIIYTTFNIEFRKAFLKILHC

[18] = target: G-protein coupled receptor 52 (Mus musculus) (UniProt P0C5J4); experiment: Agonist activity at mouse GPR52 relative to (N-(2-hydroxyethyl)-3-(2-(3-(trifluoromethyl)benzyl)-1-benzofuran-4-yl)benzamide)
Sequence of G-protein coupled receptor 52 (Mus musculus) (P0C5J4 whole entry): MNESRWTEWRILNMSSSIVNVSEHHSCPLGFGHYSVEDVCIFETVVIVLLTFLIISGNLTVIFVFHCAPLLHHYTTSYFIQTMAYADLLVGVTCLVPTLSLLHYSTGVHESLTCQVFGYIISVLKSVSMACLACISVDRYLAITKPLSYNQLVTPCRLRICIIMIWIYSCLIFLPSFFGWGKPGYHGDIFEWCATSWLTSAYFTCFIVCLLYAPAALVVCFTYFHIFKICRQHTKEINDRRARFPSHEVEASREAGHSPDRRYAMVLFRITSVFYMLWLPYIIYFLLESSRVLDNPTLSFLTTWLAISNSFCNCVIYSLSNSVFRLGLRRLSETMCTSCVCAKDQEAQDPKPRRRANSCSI

[19] = MRT in ICR mouse brain at 10 mg/kg, po by LC/MS/MS analysis; assay type: ADME, organism-based; how it was run: as §1
[20] = Metabolic stability in mouse liver microsomes at 1 uM after 15 to 30 mins in presence of NADPH by LC/MS/MS analysis; assay type: ADME, microsome; details: read-out: Stability; how it was run: as §2
Mus musculus [21] = experiment: Toxicity in ICR mouse model of methamphetamine-induced hyperlocomotion assessed as cataleptogenic effect at 10 mg/kg, po; assay type: organism-based; details: in vivo
[22] = Total clearance in Sprague-Dawley rat at 0.1 mg/kg, iv or 1 mg/kg, po administered as cassette dose by LC/MS/MS analysis; assay type: ADME, organism-based; details: in vivo; how it was run: as §3
[23] = Cmax in ICR mouse brain at 10 mg/kg, po by LC/MS/MS analysis; assay type: ADME, organism-based; set-up: dose 10 mg/kg, route oral; how it was run: as §1
[24] = Ratio of AUC (0 to 24 hrs) in ICR mouse brain to plasma at 30 mg/kg, po; assay type: ADME, organism-based; details: brain and plasma, read-out: Ratio AUC
[25] = AUC (0 to 24 hrs) in ICR mouse plasma at 10 mg/kg, po by LC/MS/MS analysis; assay type: ADME, organism-based; set-up: time < 24 hr, dose 10 mg/kg, route oral; how it was run: as §1
[26] = MRT in ICR mouse brain at 30 mg/kg, po by LC/MS/MS analysis; assay type: ADME, organism-based; how it was run: as §1
[27] = target: G-protein coupled receptor 52 (Mus musculus, UniProt P0C5J4); experiment: Agonist activity at mouse GPR52
Sequence of G-protein coupled receptor 52 (Mus musculus, UniProt P0C5J4) (P0C5J4 whole entry): as above

[28] = MRT in ICR mouse plasma at 10 mg/kg, po by LC/MS/MS analysis; assay type: ADME, organism-based; how it was run: as §1
Brain [29] = experiment: AUC (0 to 24 hrs) in ICR mouse brain at 10 mg/kg, po by LC/MS/MS analysis; assay type: ADME, organism-based; set-up: time < 24 hr, dose 10 mg/kg, route oral; details: in vivo; how it was run: as §1
[30] = Cmax in ICR mouse plasma at 10 mg/kg, po by LC/MS/MS analysis; assay type: ADME, organism-based; set-up: dose 10 mg/kg, route oral; how it was run: as §1
[31] = target: 5-hydroxytryptamine receptor 2A (Homo sapiens) (UniProt P28223); experiment: Inhibition of 5-HT2 receptor (unknown origin) at 10 uM
Sequence of 5-hydroxytryptamine receptor 2A (Homo sapiens) (P28223 whole entry): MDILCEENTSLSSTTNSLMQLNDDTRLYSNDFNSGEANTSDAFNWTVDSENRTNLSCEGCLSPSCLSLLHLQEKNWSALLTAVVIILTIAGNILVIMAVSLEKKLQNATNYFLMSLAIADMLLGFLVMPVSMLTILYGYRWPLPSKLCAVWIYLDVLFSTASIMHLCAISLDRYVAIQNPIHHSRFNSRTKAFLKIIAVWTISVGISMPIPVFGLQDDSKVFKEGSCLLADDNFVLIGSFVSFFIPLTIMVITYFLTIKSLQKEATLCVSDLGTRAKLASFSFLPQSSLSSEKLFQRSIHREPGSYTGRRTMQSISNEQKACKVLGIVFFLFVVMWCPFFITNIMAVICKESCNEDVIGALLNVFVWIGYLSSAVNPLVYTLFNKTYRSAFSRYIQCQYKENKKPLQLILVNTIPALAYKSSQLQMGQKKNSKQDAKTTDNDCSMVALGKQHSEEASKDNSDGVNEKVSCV

[32] = Cmax in ICR mouse brain at 30 mg/kg, po by LC/MS/MS analysis; assay type: ADME, organism-based; set-up: dose 30 mg/kg, route oral; how it was run: as §1
[33] = AUC (0 to 8 hrs) in Sprague-Dawley rat at 1 mg/kg, po administered as cassette dose by LC-MS/MS analysis; assay type: ADME, organism-based; set-up: time < 8 hr, dose 1 mg/kg, route oral; details: in vivo; how it was run: as §3
[34] = Metabolic stability in rat liver microsomes at 1 uM after 15 to 30 mins in presence of NADPH by LC/MS/MS analysis; assay type: ADME, microsome; details: read-out: Stability; how it was run: as §2
Homo sapiens = species: Homo sapiens; experiment: Inhibition of AMPA receptor (unknown origin) at 10 uM

- Emax [1]: 75%
- EC50 [2]: 260 nM
Compound: Cc1cc(-c2sc(Cc3cccc(F)c3)nc2C)ccc1C(N)=O

- Emax [1]: 84%
- EC50 [2]: 380 nM
Compound: Cc1nc(Cc2cccc(C(F)(F)F)c2)sc1-c1ccc(C(N)=O)c(F)c1

- Emax [1]: 85%
- EC50 [2]: 160 nM
Compound: COc1cccc(Cc2nc(C)c(-c3ccc(C(N)=O)c(C)c3)s2)c1

- Emax [1]: 92%
- EC50 [2]: 110 nM
Compound: Cc1nc(Cc2cccc(C(F)(F)F)c2)sc1-c1ccc(C(N)=O)c(C(F)(F)F)c1

- Emax [1]: 60%
- EC50 [2]: 210 nM
Compound: Cc1cc(-c2sc(Cc3ccc(Cl)cc3)nc2C)ccc1C(N)=O

- AUC (Brain [4]): 10.414 µg·h/g
- Kp [5]: 1.53
- microsomal CLint at 1 µM [6]: 17 µL/min/mg
- MRT [7]: 3.54 h
- Tmax [8]: 1 h
- bioavailability [9]: 53.8%
- inhibition [10]: < 50%
- AUC(0-t) at 24 h [11]: 6200 ng·h/mL
- Tmax [12]: 1 h
- Tmax [13]: 30 min
- Tmax [14]: 30 min
- fraction unbound at 24 h, 1 µM [15]: 0.199
- inhibition [16]: < 50%
- Cmax [17]: 1210 ng/mL
- inhibition at 10 µM (dopamine D2L receptor): < 50%
- Emax [18]: 114%
- MRT [19]: 2.06 h
- microsomal CLint at 1 µM [20]: 24 µL/min/mg
- clearance [22]: 23.5 mL/min/kg
- Emax [1]: 122%
- Cmax [23]: 1020 ng/g
- Kp [24]: 1.68
- AUC(0-t) at 24 h [25]: 2430 ng·h/mL
- MRT [26]: 3.25 h
- EC50 [27]: 71 nM
- MRT [28]: 2.29 h
- AUC (Brain [29]): 3.731 µg·h/g
- Cmax [30]: 688 ng/mL
- inhibition [31]: < 50%
- Cmax [32]: 2330 ng/g
- AUC(0-t) at 8 h [33]: 384 ng·h/mL
- microsomal CLint at 1 µM [34]: 9 µL/min/mg
- inhibition (Homo sapiens): < 50%
- EC50 [2]: 75 nM
Compound: Cc1cc(-n2nc(Cc3cc(F)cc(C(F)(F)F)c3)nc2C)ccc1C(N)=O [TP-024]
- inhibition (Mus musculus [3]): Active
- Activity (Mus musculus [21]): Non-Toxic

- Emax [1]: 63%
- EC50 [2]: 370 nM
Compound: Cc1nc(Cc2cccc(C(F)(F)F)c2)sc1-c1ccc(C(N)=O)c(C(C)C)c1

- bioavailability [9]: 30.5%
- clearance [22]: 32.9 mL/min/kg
- Emax [1]: 123%
- AUC(0-t) at 8 h [33]: 155 ng·h/mL
- EC50 [2]: 23 nM
Compound: Cc1cc(-c2cc(Cc3cc(F)cc(C(F)(F)F)c3)nn2C)ccc1C(N)=O

- bioavailability [9]: 28.4%
- clearance [22]: 18.8 mL/min/kg
- Emax [1]: 107%
- AUC(0-t) at 8 h [33]: 268 ng·h/mL
- EC50 [2]: 59 nM
Compound: Cc1cc(-n2cc(Cc3cc(F)cc(C(F)(F)F)c3)nc2C)ccc1C(N)=O

- Emax [1]: 86%
- EC50 [2]: 73 nM
Compound: Cc1cc(-c2sc(Cc3cccc(C(F)(F)F)c3)nc2C)ccc1C(N)=O

- Emax [1]: 70%
- EC50 [2]: 400 nM
Compound: Cc1nc(Cc2cccc(C(F)(F)F)c2)sc1-c1ccc(C(N)=O)cn1
